SMILES strings stand for the structures.

One assay deals with recombinant HDAC1 (Homo sapiens, UniProt Q13547). Briefly: Recombinant HDAC activity assay. The class given is biochemical. The following applies: 2 h, read-out: % HDAC activity, Class I HDACs, 1.
For another assay, the target named is recombinant HDAC2 (Homo sapiens, UniProt Q92769). Briefly: Recombinant HDAC activity assay. The following applies: 2 h, read-out: % HDAC activity, Class I HDACs, 2. The class given is biochemical.
For another assay, the target named is recombinant HDAC3 (Homo sapiens, UniProt O15379). The assay can be described thus: Recombinant HDAC activity assay. The following applies: 2 h, read-out: % HDAC activity, Class I HDACs, 3. The class given is biochemical.
recombinant HDAC3, sequence (O15379 whole entry): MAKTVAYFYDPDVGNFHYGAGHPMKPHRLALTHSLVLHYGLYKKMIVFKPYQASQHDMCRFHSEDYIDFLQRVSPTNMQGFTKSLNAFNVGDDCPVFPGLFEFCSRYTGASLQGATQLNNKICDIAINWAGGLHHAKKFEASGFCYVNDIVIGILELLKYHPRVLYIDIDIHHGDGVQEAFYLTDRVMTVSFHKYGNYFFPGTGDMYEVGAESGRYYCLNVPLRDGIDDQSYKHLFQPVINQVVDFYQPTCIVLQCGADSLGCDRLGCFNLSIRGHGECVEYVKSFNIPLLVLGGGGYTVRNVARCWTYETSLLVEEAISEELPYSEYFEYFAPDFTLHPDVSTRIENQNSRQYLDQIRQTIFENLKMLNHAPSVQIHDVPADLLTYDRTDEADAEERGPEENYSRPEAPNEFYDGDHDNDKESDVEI
recombinant HDAC3, sequence (Q9Y618 395-489 partner limits assumed): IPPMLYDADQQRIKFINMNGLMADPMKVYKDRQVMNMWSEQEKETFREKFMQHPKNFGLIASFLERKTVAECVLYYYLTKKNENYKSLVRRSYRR
A further assay concerns the target T1, recombinant HDAC8 (Homo sapiens, UniProt Q9BY41).
T1 sequence (Q9BY41 1-377): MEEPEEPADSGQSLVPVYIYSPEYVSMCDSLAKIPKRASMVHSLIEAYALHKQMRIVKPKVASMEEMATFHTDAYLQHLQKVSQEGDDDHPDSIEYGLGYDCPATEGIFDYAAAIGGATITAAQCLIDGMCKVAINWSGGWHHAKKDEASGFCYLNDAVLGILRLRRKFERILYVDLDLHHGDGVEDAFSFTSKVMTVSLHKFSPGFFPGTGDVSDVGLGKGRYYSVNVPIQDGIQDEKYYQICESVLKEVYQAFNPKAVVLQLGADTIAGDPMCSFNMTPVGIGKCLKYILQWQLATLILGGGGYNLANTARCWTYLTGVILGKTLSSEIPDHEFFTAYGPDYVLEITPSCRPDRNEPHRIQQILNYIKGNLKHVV
The assay can be described thus: Recombinant HDAC activity assay. The class given is biochemical. Particulars: 2 h, read-out: % HDAC activity, Class I HDACs, 8.

In the next assay the target is recombinant HDAC4 (Homo sapiens, UniProt P56524). The assay can be described thus: Recombinant HDAC activity assay. The class given is biochemical. The following applies: 2 h, read-out: % HDAC activity, Class IIa HDACs, 4.
recombinant HDAC4, sequence (P56524 whole entry): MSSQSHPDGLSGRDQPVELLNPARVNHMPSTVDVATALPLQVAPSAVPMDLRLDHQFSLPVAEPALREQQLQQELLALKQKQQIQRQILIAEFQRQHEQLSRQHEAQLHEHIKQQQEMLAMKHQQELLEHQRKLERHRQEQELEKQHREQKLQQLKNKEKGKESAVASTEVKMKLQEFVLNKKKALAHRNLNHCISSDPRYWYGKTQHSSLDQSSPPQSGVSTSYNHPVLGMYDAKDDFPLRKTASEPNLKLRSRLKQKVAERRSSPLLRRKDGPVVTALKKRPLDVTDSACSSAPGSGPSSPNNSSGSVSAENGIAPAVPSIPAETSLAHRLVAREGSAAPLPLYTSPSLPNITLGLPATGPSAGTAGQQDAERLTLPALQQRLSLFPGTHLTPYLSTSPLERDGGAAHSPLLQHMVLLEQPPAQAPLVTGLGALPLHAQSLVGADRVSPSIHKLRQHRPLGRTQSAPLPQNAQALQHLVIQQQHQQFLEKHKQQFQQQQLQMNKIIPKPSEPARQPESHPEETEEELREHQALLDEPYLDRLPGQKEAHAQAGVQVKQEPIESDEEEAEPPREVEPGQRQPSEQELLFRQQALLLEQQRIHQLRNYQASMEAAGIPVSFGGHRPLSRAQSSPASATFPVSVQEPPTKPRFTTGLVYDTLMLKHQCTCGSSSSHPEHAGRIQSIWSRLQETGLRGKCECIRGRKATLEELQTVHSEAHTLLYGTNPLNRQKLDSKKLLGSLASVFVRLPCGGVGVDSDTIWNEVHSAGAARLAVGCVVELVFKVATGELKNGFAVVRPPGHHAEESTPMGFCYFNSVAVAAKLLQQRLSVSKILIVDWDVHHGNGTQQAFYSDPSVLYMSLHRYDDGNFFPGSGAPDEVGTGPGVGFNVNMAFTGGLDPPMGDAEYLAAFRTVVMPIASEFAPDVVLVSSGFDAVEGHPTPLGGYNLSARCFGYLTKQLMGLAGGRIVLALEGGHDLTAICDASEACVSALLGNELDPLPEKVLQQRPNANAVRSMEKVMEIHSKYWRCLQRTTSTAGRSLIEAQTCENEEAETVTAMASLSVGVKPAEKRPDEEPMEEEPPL
A further assay concerns the target recombinant HDAC5 (Homo sapiens, UniProt Q9UQL6). Briefly: Recombinant HDAC activity assay. The class given is biochemical. The following applies: 2 h, read-out: % HDAC activity, Class IIa HDACs, 5.
The next assay addresses recombinant HDAC9 (Homo sapiens, UniProt Q9UKV0). The assay can be described thus: Recombinant HDAC activity assay. The class given is biochemical. The following applies: 2 h, read-out: % HDAC activity, Class IIa HDACs, 9.
In another assay the target is T2, recombinant HDAC10 (Homo sapiens, UniProt Q969S8).
T2 sequence (Q969S8 1-669): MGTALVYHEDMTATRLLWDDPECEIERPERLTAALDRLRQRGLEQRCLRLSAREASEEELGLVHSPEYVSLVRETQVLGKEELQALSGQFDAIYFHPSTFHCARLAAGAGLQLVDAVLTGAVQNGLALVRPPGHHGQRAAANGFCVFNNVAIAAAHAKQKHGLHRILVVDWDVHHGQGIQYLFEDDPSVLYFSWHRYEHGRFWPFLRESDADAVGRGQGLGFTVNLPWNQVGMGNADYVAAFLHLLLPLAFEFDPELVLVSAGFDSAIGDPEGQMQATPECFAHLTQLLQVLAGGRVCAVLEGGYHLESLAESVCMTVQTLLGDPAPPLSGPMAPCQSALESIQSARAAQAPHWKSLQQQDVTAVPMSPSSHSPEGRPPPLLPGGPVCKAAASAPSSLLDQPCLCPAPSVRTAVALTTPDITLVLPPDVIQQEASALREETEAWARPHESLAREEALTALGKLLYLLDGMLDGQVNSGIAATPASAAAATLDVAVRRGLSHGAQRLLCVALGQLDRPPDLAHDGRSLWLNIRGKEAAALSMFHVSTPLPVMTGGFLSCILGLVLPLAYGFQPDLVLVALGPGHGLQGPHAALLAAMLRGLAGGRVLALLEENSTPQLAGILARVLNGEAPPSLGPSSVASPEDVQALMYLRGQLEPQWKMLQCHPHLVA
Briefly: Recombinant HDAC activity assay. The class given is biochemical. The following applies: 2 h, read-out: % HDAC activity, Class IIb HDACs, 10.

The test system of assay [1] is HDAC activity in bovine cardiac tissue. The assay can be described thus: Natural product library screen with class-selective HDAC substrates. The class given is biochemical. The following applies: 2 hours treatment. A digest of the protocol:
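The screen covered 131 natural compounds against bovine cardiac tissue lysate at 30 µg protein/well in PBS (pH 7.4 lysis buffer with Triton X-100 and NaCl). Test compound for 2 h, then separate class I, IIa or IIb fluorogenic acyl-lysine-AMC substrates for 2 h at 37 °C. Developer (Triton X-100, 3 µM TSA, 0.75 mg/ml trypsin) for 20 min; fluorescence read at 360/460 nm.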

Another assay relates to H9c2 cells. The assay can be described thus: Acetyl-H3K9/14 immunoblot of whole cell extract. The class given is cell-based, rat. The following applies: H9c2 myocytes, 50 µM, 2 hours. The procedure, abridged: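 H9c2 cells were grown in DMEM with 10% FBS and treated at 90% confluence for 2 h with test compound or DMSO, with TSA as positive control. Washed in ice-cold PBS, lysed in PBS pH 7.4 with 0.5% Triton X-100 and 300 mM NaCl plus inhibitors, sonicated and clarified. SDS-PAGE, nitrocellulose, acetyl-H3K9/14 and total H3 antibodies, chemiluminescence; densitometry; ANOVA with Tukey.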

recombinant HDAC2, sequence (Q92769 whole entry): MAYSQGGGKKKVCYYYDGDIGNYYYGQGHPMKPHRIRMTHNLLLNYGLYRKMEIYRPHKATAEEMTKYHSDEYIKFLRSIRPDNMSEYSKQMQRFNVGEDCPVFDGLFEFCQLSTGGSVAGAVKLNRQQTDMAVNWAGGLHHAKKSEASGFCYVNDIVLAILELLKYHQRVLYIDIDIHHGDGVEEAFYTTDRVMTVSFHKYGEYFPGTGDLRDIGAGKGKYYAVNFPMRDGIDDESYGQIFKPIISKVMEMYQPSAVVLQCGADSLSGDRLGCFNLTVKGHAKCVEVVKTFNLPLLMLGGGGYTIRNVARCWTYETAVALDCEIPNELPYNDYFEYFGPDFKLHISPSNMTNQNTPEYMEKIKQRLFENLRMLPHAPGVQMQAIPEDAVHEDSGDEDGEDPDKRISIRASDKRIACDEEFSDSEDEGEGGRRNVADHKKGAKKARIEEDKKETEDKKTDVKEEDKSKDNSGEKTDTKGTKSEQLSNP
recombinant HDAC9, sequence (Q9UKV0 whole entry): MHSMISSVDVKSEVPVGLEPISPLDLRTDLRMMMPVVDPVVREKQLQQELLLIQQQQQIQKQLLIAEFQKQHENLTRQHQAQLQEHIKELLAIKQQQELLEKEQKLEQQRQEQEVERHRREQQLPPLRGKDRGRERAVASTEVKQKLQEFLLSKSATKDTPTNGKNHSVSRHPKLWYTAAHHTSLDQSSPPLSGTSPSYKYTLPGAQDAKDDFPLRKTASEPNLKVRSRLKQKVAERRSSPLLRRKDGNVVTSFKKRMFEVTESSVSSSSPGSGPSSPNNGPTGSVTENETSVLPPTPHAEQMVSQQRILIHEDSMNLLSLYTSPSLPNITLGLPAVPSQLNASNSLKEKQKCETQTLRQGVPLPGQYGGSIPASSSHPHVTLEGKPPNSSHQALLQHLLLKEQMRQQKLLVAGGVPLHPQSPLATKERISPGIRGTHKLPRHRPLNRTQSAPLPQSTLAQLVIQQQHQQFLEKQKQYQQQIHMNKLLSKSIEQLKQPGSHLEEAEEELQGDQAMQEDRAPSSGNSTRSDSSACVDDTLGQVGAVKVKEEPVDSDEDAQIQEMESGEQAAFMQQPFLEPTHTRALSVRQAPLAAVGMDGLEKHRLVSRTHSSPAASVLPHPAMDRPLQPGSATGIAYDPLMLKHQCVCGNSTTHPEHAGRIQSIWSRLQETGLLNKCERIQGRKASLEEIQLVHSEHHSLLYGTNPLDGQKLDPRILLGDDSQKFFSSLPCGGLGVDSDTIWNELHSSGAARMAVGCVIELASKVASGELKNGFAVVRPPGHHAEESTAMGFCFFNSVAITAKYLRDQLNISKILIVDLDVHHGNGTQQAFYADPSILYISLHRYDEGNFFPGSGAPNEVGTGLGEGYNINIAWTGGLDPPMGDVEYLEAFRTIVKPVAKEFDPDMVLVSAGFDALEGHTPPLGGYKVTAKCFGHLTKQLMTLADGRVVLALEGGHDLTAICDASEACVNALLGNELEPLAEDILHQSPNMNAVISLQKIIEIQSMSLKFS
recombinant HDAC5, sequence (Q9UQL6 whole entry): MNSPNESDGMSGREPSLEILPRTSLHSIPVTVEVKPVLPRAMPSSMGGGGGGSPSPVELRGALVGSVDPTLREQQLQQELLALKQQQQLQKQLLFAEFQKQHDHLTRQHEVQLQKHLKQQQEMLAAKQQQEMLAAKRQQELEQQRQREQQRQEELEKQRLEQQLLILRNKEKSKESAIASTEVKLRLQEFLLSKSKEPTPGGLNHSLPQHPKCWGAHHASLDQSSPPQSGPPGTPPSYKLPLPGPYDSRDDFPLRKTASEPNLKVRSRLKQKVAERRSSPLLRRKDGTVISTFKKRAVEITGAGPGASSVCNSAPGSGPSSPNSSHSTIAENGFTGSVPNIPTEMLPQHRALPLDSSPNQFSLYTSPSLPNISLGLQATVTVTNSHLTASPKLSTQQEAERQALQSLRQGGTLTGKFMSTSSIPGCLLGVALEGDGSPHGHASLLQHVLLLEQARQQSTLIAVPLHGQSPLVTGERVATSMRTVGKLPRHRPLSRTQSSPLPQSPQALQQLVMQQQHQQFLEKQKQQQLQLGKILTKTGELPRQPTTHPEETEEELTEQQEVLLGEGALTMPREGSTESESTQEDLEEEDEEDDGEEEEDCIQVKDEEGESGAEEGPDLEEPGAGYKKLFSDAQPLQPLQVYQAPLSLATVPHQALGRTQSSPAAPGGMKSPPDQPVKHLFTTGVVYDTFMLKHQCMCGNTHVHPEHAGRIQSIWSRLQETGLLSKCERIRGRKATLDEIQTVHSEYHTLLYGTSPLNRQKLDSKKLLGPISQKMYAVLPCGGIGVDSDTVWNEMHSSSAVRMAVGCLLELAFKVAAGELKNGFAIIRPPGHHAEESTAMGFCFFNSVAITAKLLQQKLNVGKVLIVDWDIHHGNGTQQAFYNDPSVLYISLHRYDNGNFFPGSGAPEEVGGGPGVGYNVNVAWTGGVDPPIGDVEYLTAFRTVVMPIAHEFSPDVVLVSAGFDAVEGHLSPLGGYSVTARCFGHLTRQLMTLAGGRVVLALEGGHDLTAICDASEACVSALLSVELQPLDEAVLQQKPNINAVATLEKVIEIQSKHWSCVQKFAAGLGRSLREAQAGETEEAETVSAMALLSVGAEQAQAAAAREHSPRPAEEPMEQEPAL
recombinant HDAC1, sequence (Q13547 whole entry): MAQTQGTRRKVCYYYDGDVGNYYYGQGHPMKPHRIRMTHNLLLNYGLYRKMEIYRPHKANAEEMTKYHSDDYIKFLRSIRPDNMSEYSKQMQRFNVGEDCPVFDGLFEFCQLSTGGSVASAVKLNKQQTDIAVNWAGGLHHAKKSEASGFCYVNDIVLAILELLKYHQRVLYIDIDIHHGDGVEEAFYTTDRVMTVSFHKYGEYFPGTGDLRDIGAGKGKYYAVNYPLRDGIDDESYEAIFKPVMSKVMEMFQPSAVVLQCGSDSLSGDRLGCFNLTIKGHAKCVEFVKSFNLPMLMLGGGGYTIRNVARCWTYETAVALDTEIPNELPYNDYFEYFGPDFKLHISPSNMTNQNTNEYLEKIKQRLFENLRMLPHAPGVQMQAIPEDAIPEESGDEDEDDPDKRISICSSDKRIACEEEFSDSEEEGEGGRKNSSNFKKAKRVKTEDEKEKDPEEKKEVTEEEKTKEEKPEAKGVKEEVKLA

Regarding `Cc1cc(O)c2c(c1)C(=O)c1cc(O)cc(O)c1C2=O` [Emodin], the remaining activity at 50 µM at recombinant HDAC1 worked out at 35.8%; at recombinant HDAC2 it was 35%; at recombinant HDAC3, 35.1%; on recombinant HDAC8, 32.3%; on recombinant HDAC4 it was 92.8%; at recombinant HDAC5, 31.4%. Moreover, the remaining activity at 50 µM at recombinant HDAC9 was 34.7%; at recombinant HDAC10, 35.8%. The “catalytic HDAC activity across class I, IIa and IIb substrates, effect in words” value in [1] is on record as “dose-dependent pan-HDAC inhibition”. Also, the “acetylation of histone 3 on lysine 9/14 (Ac-H3 K9/14) via immunoblot” value in the assay on H9c2 cells is given as “increased”.
